From ChEMBL document CHEMBL4402567, “Structure-Activity Relationship Studies on Diversified Salicylamide Derivatives as Potent Inhibitors of Human Adenovirus Infection” (J Med Chem, 2020)
The source made the active and inactive calls. The rule behind the calls is not given here.

Key:
[1] = test system: Human adenovirus 5; test: Antiviral activity against Human adenovirus 5 infected in 293beta5 cells assessed as inhibition of viral infection at 5 uM measured after 20 to 40 mins post infection by GFP reporter gene assay relative to control; format: functional; set-up: scale not given: the % may be the effect or the level left
[2] = test system: Human adenovirus 5; test: Antiviral activity against Human adenovirus 5 infected in 293beta5 cells assessed as inhibition of plaque formation incubated for 7 days by GFP reporter gene assay; format: functional, organism-based; details: Human mastadenovirus C, 293beta5, 168 h
Outline: (§1)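 HAdV5-GFP plaque assay in 293β5 cells at low MOI. Inhibition is expressed as percent of the infected control, with single-dose screening at 10 μM. Compounds giving >90% inhibition went on to IC50 determination. Values are means ± SD of triplicate samples from three independent experiments.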

[3] = Selectivity index, ratio of CC50 for cytotoxicity against human A549 cells to IC50 for antiviral activity against Human adenovirus 5 infected in 293beta5 cells assessed as inhibition of plaque formation after 7 days; format: toxicity, cell-based; details: read-out: Ratio CC50/IC50
[4] = test system: Human adenovirus 5; test: Antiviral activity against Human adenovirus 5 infected in human A549 cells assessed as inhibition of viral entry after 48 hrs by GFP reporter gene based assay; format: functional, organism-based; details: Human mastadenovirus C, A549, 48 h
Outline: (§2)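 Entry assay in A549 epithelial cells infected with HAdV5-GFP at high MOI, with compound present throughout and 48 h incubation. GFP expression is the read-out.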

[5] = test system: Human adenovirus 5; test: Antiviral activity against Human adenovirus 5 infected in human A549 cells assessed as inhibition of viral DNA replication by measuring number of viral DNA copies at 2 uM after 24 hrs by RT-qPCR analysis (reference value: 100 +/- 1.55%); format: functional; set-up: scale not given: the % may be the effect or the level left
[6] = test system: Human adenovirus 5; test: Antiviral activity against Human adenovirus 5 infected in human A549 cells asssessed as inhibition of viral entry by measuring nuclear-associated viral genome level at 2 uM after 45 mins by RT-PCR analysis (reference value: 100.24 +/- 2.77%); format: functional; set-up: scale not given: the % may be the effect or the level left
Outline: (§3)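 Nuclear HAdV genome levels in treated cells were quantified at 45 min post-infection and compared with DMSO-treated cells. […] Bars are means ± SD of triplicate samples.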

[7] = test system: Human adenovirus 5; test: Antiviral activity against Human adenovirus 5 infected in human A549 cells assessed as fold reduction in virus yield at 2 uM after 48 hrs endpoint dilution method relative to control; format: functional
[8] = Cytotoxicity against human A549 cells assessed as reduction in cell viability after 48 hrs by alamar blue assay; format: cell-based
[9] = test system: Human adenovirus 5; test: Antiviral activity against Human adenovirus 5 infected in human A549 cells assessed as inhibition of viral entry at 50 uM after 48 hrs by GFP reporter gene based assay relative to control; format: functional; details: Human mastadenovirus C, A549, 48 h; outline: as §2
[10] = test system: Human adenovirus 5; test: Antiviral activity against Human adenovirus 5 infected in human A549 cells asssessed as inhibition of viral entry by measuring nuclear-associated viral genome level at 50 uM after 45 mins by RT-PCR analysis (reference value: 100.24 +/- 2.77%); format: functional; set-up: scale not given: the % may be the effect or the level left; outline: as §3
[11] = test system: Human adenovirus 5; test: Antiviral activity against Human adenovirus 5 infected in 293beta5 cells assessed as inhibition of plaque formation at 10 uM incubated for 7 days by GFP reporter gene assay relative to control; format: functional; details: Human mastadenovirus C, 293beta5, 168 h; outline: as §1
[12] = test system: Human adenovirus 5; test: Antiviral activity against Human adenovirus 5 infected in human A549 cells assessed as inhibition of viral DNA replication by measuring number of viral DNA copies at 50 uM after 24 hrs by RT-qPCR analysis (reference value: 100 +/- 1.55%); format: functional; set-up: scale not given: the % may be the effect or the level left
[13] = test system: Human adenovirus 5; test: Antiviral activity against Human adenovirus 5 infected in human A549 cells assessed as fold reduction in virus yield at 50 uM after 48 hrs endpoint dilution method relative to control; format: functional
[14] = test system: Human adenovirus 5; test: Antiviral activity against Human adenovirus 5 infected in 293beta5 cells assessed as inhibition of viral infection at 10 uM preincubated for 60 mins followed by viral infection by GFP reporter gene assay relative to control; format: functional; details: Human mastadenovirus C
[15] = test system: Human adenovirus 5; test: Antiviral activity against Human adenovirus 5 infected in 293beta5 cells assessed as inhibition of viral infection at 10 uM measured after 2 hrs post infection by GFP reporter gene assay relative to control; format: functional; details: Human mastadenovirus C, 293beta5, 2 h
[16] = test system: Human adenovirus 5; test: Antiviral activity against Human adenovirus 5 infected in human A549 cells assessed as inhibition of viral DNA replication by measuring number of viral DNA copies at 10 uM after 24 hrs by RT-qPCR analysis (reference value: 100 +/- 1.55%); format: functional; set-up: scale not given: the % may be the effect or the level left
[17] = test system: Human adenovirus 5; test: Antiviral activity against Human adenovirus 5 infected in human A549 cells assessed as fold reduction in virus yield at 10 uM after 48 hrs endpoint dilution method relative to control; format: functional
[18] = test system: Human adenovirus 5; test: Antiviral activity against Human adenovirus 5 infected in 293beta5 cells assessed as inhibition of viral infection at 10 uM measured after 5 to 10 mins post infection by GFP reporter gene assay relative to control; format: functional; set-up: scale not given: the % may be the effect or the level left
[19] = test system: Human adenovirus 5; test: Antiviral activity against Human adenovirus 5 infected in human A549 cells asssessed as inhibition of viral entry by measuring nuclear-associated viral genome level at 10 uM after 45 mins by RT-PCR analysis (reference value: 100.24 +/- 2.77%); format: functional; set-up: scale not given: the % may be the effect or the level left; outline: as §3
[20] = test system: Human adenovirus 5; test: Antiviral activity against Human adenovirus 5 infected in human A549 cells assessed as fold reduction in virus yield at 20 uM after 48 hrs endpoint dilution method relative to control; format: functional
[21] = test system: Human adenovirus 5; test: Antiviral activity against Human adenovirus 5 infected in 293beta5 cells assessed as reduction in inhibition of viral replication at 10 uM preincubated for 60 mins followed by viral infection by GFP reporter gene assay; format: functional, organism-based
[22] = test system: Human adenovirus 5; test: Antiviral activity against Human adenovirus 5 infected in human A549 cells asssessed as inhibition of viral entry by measuring nuclear-associated viral genome level at 20 uM after 45 mins by RT-PCR analysis (reference value: 100.24 +/- 2.77%); format: functional; set-up: scale not given: the % may be the effect or the level left; outline: as §3
[23] = test system: Human adenovirus 5; test: Antiviral activity against Human adenovirus 5 infected in 293beta5 cells assessed as inhibition of viral replication at 10 uM after 20 mins post infection by GFP reporter gene assay relative to control; format: functional; details: Human mastadenovirus C, 293beta5, 20 min
[24] = test system: Human adenovirus 5; test: Antiviral activity against Human adenovirus 5 infected in human A549 cells assessed as inhibition of viral DNA replication by measuring number of viral DNA copies at 20 uM after 24 hrs by RT-qPCR analysis (reference value: 100 +/- 1.55%); format: functional; set-up: scale not given: the % may be the effect or the level left

IC50 [2] [nM] | IC50 [4] [nM] | SMILES | selectivity ratio at 168 h [3] | CC50 at 48 h [8] [nM] | inhibition at 50 µM [9] [%] | inhibition at 10 µM [11] [%] | other results
680 | 1380 | CC(C)[C@H](NC(=O)c1cc(Cl)ccc1NS(C)(=O)=O)C(=O)Nc1ccc([N+](=O)[O-])cc1Cl | 256 | 174000 | 99.1 | 99.1 | Activity [10]: 16.68%; Activity [12]: 4.56%; fold change (FC) [13]: 1; inhibition at 10 µM [14]: > 50%; inhibition at 10 µM [15]: > 50%
80 | 1670 | O=C(Nc1ccc(C(F)(F)F)cc1Cl)c1cc(Cl)ccc1O | – | – | 100 | 100 | Activity [16]: 27.03%; fold change (FC) [17]: 175; Activity [18]: 20%; Activity [19]: 46.53%
300 | 9700 | O=C(N[C@H](Cc1ccccc1)C(=O)Nc1ccc([N+](=O)[O-])cc1Cl)c1cc(Cl)ccc1O | 260 | 77900 | – | 100 | fold change (FC) [20]: 528; Activity [21]: Active; Activity [22]: 32.21%; inhibition at 10 µM [23]: 50%; Activity [24]: 25.78%

SMILES | IC50 [2] [nM] | IC50 [4] [nM] | selectivity ratio at 168 h [3] | CC50 at 48 h [8] [nM] | inhibition at 50 µM [9] [%] | inhibition at 10 µM [11] [%] | other results
O=C(Nc1ccc([N+](=O)[O-])cc1F)c1cc(Cl)ccc1O | 50 | 1570 | 218 | 10900 | – | – | Activity [1]: 34%; Activity [5]: 75.85%; Activity [6]: 57.6%; fold change (FC) [7]: 1.8
